The source made the active and inactive calls. The rule behind the calls is not given here.
Columns and labels:
[1] = test system: Serine/threonine-protein kinase Chk2 (Homo sapiens), O96017 [I157T]; experiment: Inhibition of recombinant human CHK2 I157T mutant (5 to end residues) at 1 uM using KKKVSRSGLYRSPSMPENLNRPR as substrate measured after 40 mins in presence of [gamma33P]ATP by scintillation counting method relative to control
Method in brief: (§1)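 Single-point inhibition at 1 µM was measured in the Eurofins KinaseProfiler panel. Values are the mean of two independent experiments.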

[2] = biological target: Serine/threonine-protein kinase WNK3 (Homo sapiens) (UniProt Q9BYP7); experiment: Inhibition of recombinant human WNK3 (1 to 434 residues) at 1 uM using MBP as substrate measured after 40 mins in presence of [gamma33P]ATP by scintillation counting method relative to control; method in brief: as §1
HeLa = experiment: Antiproliferative activity against human HeLa cells assessed as inhibition of cell viability after 72 hrs by CCK-8 assay; format: functional, cell-based
Method in brief: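 Cells kept at 37 °C, 5% CO2 in DMEM or RPMI-1640 with 10% FBS and 1% penicillin/streptomycin, then seeded at 3000 cells/well (adherent) or 10,000 cells/well (suspension). Exposed to a range of concentrations for 72 h. CCK-8 added for 1-4 h before reading A450. […] Three independent experiments.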

[3] = biological target: SRSF protein kinase 3 (Homo sapiens) (UniProt Q9UPE1); experiment: Inhibition of recombinant full-length human MSSK1 at 1 uM using ERMRPRKRQGSVRRRV as substrate measured after 40 mins in presence of [gamma33P]ATP by scintillation counting method relative to control
[4] = biological target: Rho-associated protein kinase 2 (Homo sapiens) (UniProt O75116); experiment: Inhibition of human ROCK2 (11 to 552 residues) at 1 uM using KEAKEKRQEQIAKRRRLSSLRASTSKSGGSQK as substrate measured after 40 mins in presence of [gamma33P]ATP by scintillation counting method relative to control
Method in brief: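 Percent inhibition at 1 µM was measured by the contract KinaseProfiler service (Eurofins) on the human kinase. Values are the mean of two independent experiments.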

[5] = biological target: Serine/threonine-protein kinase N2 (Homo sapiens) (UniProt Q16513); experiment: Inhibition of human PRK2 (501 to end residues) at 1 uM using AKRRRLSSLRA as substrate measured after 40 mins in presence of [gamma33P]ATP by scintillation counting method relative to control; method in brief: as §1
NCI-H1299 = experiment: Induction of apoptosis in human H1299 cells assessed as viable cells at 0.25 uM after 48 hrs by AnnexinV-FITC/PI staining-based flow cytometric analysis (reference value: 97.1%); format: functional; conditions: NCI-H1299, 48 h, read-out: Activity
[6] = test system: Hepatocyte growth factor receptor (Homo sapiens), P08581 [Y1230D]; experiment: Inhibition of recombinant human MET A1209G/V1290L/Y1248D mutant (974 to end residues) at 1 uM using KKKGQEEEYVFIE as substrate measured after 40 mins in presence of [gamma33P]ATP by scintillation counting method relative to control
[7] = biological target: Protein kinase C gamma type (Homo sapiens) (UniProt P05129); experiment: Inhibition of recombinant full-length human PKCgamma at 1 uM using histone H1 as substrate measured after 40 mins in presence of [gamma33P]ATP by scintillation counting method relative to control
[8] = test system: Receptor tyrosine-protein kinase erbB-2 (Homo sapiens), P04626 [G778D]; experiment: Inhibition of recombinant human ErbB2 (676 to end residues) G778D mutant at 1 uM using poly(Glu, Tyr) 4:1 as substrate measured after 40 mins in presence of [gamma33P]ATP by scintillation counting method relative to control
[9] = biological target: Mitogen-activated protein kinase kinase kinase kinase 1 (Homo sapiens) (UniProt Q92918); experiment: Inhibition of recombinant human HPK1 (1 to 346 residues) at 1 uM using myelin basic protein as substrate measured after 40 mins in presence of [gamma33P]ATP by scintillation counting method relative to control
[10] = biological target: Serine/threonine-protein kinase 10 (Homo sapiens) (UniProt O94804); experiment: Inhibition of recombinant human LOK (1 to 348 residues) at 1 uM using RLGRDKYKTLRQIRQ as substrate measured after 40 mins in presence of [gamma33P]ATP by scintillation counting method relative to control
Chain of Serine/threonine-protein kinase 10 (Homo sapiens) (O94804 whole entry, looked up, the tested form may be a part): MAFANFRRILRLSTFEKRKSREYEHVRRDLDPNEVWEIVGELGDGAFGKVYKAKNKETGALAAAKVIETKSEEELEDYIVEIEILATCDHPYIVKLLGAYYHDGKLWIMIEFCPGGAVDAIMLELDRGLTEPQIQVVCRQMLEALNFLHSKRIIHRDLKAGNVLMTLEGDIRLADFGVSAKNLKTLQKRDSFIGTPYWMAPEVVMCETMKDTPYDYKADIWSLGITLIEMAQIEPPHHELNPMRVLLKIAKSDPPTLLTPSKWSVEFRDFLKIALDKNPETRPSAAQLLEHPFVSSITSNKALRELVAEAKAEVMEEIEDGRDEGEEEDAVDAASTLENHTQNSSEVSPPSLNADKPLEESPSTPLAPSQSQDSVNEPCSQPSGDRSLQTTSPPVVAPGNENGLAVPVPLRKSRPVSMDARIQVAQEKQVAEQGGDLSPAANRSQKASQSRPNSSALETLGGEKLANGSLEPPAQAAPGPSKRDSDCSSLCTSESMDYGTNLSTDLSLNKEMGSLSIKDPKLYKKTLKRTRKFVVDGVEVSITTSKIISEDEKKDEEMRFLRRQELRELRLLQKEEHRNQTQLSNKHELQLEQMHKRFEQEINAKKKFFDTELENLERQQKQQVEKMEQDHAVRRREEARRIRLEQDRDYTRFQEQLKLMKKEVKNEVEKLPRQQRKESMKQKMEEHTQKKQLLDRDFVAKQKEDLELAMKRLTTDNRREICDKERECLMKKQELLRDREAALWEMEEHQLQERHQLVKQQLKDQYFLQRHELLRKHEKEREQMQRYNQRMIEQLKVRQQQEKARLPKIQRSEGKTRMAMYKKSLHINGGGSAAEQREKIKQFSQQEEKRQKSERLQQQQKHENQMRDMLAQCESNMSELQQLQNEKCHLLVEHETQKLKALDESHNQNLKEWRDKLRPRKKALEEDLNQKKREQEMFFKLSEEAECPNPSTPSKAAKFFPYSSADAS

[11] = biological target: Protein kinase C alpha type (Homo sapiens) (UniProt P17252); experiment: Inhibition of recombinant full-length human PKCalpha at 1 uM using histone H1 as substrate measured after 40 mins in presence of [gamma33P]ATP by scintillation counting method relative to control
[12] = biological target: Cyclin-dependent kinase 9 (Homo sapiens) (UniProt P50750); conditions: 0.25 to 1 uM
Chain of Cyclin-dependent kinase 9 (Homo sapiens) (P50750 whole entry): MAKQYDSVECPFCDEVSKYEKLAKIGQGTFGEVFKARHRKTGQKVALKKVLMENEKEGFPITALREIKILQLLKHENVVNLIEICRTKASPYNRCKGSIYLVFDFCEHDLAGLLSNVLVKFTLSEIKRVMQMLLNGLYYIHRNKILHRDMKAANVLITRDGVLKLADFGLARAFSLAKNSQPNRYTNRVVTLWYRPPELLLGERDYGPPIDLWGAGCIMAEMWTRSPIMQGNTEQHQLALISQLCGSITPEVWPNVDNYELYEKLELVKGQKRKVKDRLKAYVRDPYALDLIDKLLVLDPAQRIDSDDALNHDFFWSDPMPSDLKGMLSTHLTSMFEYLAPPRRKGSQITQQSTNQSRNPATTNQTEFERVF

[13] = biological target: Serine/threonine-protein kinase Nek2 (Homo sapiens) (UniProt P51955); experiment: Inhibition of recombinant full-length human NEK2 at 1 uM using myelin basic protein as substrate measured after 40 mins in presence of [gamma33P]ATP by scintillation counting method relative to control
Chain of Serine/threonine-protein kinase Nek2 (Homo sapiens) (P51955 whole entry): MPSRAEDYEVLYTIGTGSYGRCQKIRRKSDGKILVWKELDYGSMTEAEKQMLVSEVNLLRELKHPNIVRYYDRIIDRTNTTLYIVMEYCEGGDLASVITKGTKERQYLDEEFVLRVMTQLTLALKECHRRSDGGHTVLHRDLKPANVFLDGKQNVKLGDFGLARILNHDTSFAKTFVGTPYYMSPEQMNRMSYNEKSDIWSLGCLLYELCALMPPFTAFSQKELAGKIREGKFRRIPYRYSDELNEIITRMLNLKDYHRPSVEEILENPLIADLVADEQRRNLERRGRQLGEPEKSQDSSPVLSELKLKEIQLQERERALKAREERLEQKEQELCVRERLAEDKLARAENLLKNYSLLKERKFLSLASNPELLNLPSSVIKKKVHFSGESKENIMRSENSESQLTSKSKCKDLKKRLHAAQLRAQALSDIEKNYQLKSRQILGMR

[14] = biological target: Serine/threonine-protein kinase/endoribonuclease IRE1 (Homo sapiens) (UniProt O75460); experiment: Inhibition of recombinant human IRE1 (465 to end residues) at 1 uM using myelin basic protein as substrate measured after 40 mins in presence of [gamma33P]ATP by scintillation counting method relative to control
[15] = test system: SNF-related serine/threonine-protein kinase (Homo sapiens), Q9NRH2 [UNDEFINED MUTATION]; experiment: Inhibition of human SNRK E97G/P116A mutant (1 to 505 residues) at 1 uM using KKLRRTLSFAEPG as substrate measured after 40 mins in presence of [gamma33P]ATP by scintillation counting method relative to control
Method in brief: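 Percent inhibition of kinase activity at a single compound concentration, measured by the outsourced Eurofins KinaseProfiler panel. Values are the mean of two independent experiments.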

[16] = biological target: Casein kinase I isoform gamma-2 (Homo sapiens) (UniProt P78368); experiment: Inhibition of recombinant human CK1gamma2 (18 to end residues) at 1 uM using KRRRALS(p)VASLPGL as substrate measured after 40 mins in presence of [gamma33P]ATP by scintillation counting method relative to control
Chain of Casein kinase I isoform gamma-2 (Homo sapiens) (P78368 whole entry, looked up, canonical isoform): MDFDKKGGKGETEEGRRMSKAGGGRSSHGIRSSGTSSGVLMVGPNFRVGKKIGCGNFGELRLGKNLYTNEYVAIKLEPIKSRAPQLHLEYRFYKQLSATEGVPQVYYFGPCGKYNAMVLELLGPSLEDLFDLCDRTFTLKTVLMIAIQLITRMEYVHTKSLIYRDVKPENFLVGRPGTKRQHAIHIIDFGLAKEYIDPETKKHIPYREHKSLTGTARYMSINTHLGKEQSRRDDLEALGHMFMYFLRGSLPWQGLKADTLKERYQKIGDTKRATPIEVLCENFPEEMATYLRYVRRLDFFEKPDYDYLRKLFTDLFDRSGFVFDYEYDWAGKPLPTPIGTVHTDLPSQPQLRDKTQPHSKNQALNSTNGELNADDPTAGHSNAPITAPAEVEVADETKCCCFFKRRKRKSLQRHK

[17] = biological target: Serine/threonine-protein kinase TBK1 (Homo sapiens) (UniProt Q9UHD2); experiment: Inhibition of recombinant full-length human TBK1 at 1 uM using KRRRALS(p)VASLPGL as substrate measured after 40 mins in presence of [gamma33P]ATP by scintillation counting method relative to control; method in brief: as §1
Chain of Serine/threonine-protein kinase TBK1 (Homo sapiens) (Q9UHD2 whole entry, the tested form may be a part): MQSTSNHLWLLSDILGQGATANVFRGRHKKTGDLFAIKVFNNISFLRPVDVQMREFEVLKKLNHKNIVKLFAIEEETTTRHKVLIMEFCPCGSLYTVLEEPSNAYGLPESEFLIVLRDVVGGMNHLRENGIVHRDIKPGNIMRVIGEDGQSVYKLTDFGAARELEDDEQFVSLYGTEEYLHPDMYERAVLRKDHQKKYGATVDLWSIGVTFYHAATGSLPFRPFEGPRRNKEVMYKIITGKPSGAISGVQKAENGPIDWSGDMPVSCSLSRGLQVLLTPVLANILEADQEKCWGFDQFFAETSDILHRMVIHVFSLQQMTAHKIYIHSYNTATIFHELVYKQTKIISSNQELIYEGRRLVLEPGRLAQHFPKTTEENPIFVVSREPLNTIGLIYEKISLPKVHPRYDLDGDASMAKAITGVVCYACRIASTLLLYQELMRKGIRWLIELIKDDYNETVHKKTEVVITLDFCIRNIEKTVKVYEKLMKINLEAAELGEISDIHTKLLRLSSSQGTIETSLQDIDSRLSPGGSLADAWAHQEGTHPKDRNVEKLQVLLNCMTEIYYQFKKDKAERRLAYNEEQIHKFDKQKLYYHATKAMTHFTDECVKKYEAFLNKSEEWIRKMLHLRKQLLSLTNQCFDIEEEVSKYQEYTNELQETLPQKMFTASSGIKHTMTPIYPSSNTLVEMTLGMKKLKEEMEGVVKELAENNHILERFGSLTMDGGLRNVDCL

[18] = biological target: Death-associated protein kinase 3 (Homo sapiens) (UniProt O43293); experiment: Inhibition of recombinant human ZIPK (1 to 290 residues) at 1 uM using KKLNRTLSFAEPG as substrate measured after 40 mins in presence of [gamma33P]ATP by scintillation counting method relative to control; method in brief: as §1
[19] = biological target: Mitogen-activated protein kinase kinase kinase 5 (Homo sapiens) (UniProt Q99683); experiment: Inhibition of recombinant human ASK1 (649 to 946 residues) at 1 uM using myelin basic protein as substrate measured after 40 mins in presence of [gamma33P]ATP by scintillation counting method relative to control
Chain of Mitogen-activated protein kinase kinase kinase 5 (Homo sapiens) (Q99683 whole entry, the tested form may be a part): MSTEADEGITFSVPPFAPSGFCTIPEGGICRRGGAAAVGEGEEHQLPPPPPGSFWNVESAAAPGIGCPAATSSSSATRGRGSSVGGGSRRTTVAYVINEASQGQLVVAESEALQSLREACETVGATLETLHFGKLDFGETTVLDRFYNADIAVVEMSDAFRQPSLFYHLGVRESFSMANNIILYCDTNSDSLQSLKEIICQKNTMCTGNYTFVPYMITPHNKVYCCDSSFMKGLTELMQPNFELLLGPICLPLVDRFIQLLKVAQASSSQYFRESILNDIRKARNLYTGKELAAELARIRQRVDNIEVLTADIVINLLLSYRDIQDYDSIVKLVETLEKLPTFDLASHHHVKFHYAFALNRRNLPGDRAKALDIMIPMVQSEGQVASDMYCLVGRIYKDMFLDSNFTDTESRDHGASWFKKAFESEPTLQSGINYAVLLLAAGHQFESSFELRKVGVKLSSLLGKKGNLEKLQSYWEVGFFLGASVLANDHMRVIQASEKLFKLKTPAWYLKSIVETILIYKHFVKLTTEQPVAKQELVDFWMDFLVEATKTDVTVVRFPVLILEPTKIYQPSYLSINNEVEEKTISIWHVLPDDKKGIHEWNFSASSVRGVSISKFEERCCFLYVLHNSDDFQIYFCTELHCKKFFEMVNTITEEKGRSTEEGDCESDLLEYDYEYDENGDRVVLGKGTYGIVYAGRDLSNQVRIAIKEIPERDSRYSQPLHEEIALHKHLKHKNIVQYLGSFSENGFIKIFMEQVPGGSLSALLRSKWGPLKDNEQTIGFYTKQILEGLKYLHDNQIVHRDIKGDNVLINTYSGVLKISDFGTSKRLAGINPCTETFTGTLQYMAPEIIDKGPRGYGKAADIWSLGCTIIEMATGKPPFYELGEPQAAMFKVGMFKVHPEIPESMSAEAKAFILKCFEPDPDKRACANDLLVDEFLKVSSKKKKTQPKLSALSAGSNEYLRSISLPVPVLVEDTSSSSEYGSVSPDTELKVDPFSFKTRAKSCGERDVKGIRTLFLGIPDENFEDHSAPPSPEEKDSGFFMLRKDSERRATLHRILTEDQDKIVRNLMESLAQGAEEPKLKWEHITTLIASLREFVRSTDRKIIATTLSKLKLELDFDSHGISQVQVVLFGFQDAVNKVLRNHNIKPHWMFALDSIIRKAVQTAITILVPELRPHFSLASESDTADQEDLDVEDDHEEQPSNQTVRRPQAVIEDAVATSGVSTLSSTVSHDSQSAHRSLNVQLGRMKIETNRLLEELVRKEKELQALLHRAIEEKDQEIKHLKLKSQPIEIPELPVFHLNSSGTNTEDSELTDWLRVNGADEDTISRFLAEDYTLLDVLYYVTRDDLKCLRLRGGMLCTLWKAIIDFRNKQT

Q: With `CN(C)C(=O)c1cc2cnc(Nc3ccc(NC(=O)CCCCCCCN=C=S)cc3)nc2n1C1CCCC1` as the compound, how does the inhibition [1] read?
A: The inhibition was 43%.

Q: What about the inhibition [2] of the same compound?
A: The inhibition was 12%.

Q: And the IC50 (HeLa)?
A: The IC50 was 1.85 µM.

Q: And the inhibition [3]?
A: Its inhibition is 18%.

Q: And the inhibition [4]?
A: Its inhibition is 5%.

Q: What about the inhibition [5] of the same compound?
A: The inhibition was 11%.

Q: What about the viability at 0.25 µM (NCI-H1299) of the same compound?
A: Its viability at 0.25 µM is 96.7%.

Q: What about the inhibition [6] of the same compound?
A: The inhibition was 68%.

Q: And the inhibition [7]?
A: The inhibition was 86%.

Q: What about the inhibition [8] of the same compound?
A: Its inhibition is -1%.

Q: What about the inhibition [9] of the same compound?
A: The inhibition was 85%.

Q: What about the inhibition [10] of the same compound?
A: Its inhibition is 71%.

Q: And the inhibition [11]?
A: Its inhibition is 68%.

Q: And the inhibition [12]?
A: The inhibition was “Active”.

Q: What about the inhibition [13] of the same compound?
A: The inhibition was 13%.

Q: What about the inhibition [14] of the same compound?
A: The inhibition was 29%.

Q: What about the inhibition [15] of the same compound?
A: Its inhibition is 7%.

Q: And the inhibition [16]?
A: The inhibition was 20%.

Q: What about the inhibition [17] of the same compound?
A: The inhibition was 12%.

Q: And the inhibition [18]?
A: Its inhibition is 1%.

Q: And the inhibition [19]?
A: Its inhibition is -7%.

From ChEMBL document CHEMBL4376814, “Novel cyclin-dependent kinase 9 (CDK9) inhibitor with suppression of cancer stemness activity against non-small-cell lung cancer” (Eur J Med Chem, 2019)
